These results are taken from ChEMBL document CHEMBL4014309, “Development of an Acrylate Derivative Targeting the NLRP3 Inflammasome for the Treatment of Inflammatory Bowel Disease” (J Med Chem, 2017).

The structures appear in SMILES notation. Active and inactive are the calls of the source. No cut-off for these calls is given here.

serum albumin, sequence (P02768 whole entry): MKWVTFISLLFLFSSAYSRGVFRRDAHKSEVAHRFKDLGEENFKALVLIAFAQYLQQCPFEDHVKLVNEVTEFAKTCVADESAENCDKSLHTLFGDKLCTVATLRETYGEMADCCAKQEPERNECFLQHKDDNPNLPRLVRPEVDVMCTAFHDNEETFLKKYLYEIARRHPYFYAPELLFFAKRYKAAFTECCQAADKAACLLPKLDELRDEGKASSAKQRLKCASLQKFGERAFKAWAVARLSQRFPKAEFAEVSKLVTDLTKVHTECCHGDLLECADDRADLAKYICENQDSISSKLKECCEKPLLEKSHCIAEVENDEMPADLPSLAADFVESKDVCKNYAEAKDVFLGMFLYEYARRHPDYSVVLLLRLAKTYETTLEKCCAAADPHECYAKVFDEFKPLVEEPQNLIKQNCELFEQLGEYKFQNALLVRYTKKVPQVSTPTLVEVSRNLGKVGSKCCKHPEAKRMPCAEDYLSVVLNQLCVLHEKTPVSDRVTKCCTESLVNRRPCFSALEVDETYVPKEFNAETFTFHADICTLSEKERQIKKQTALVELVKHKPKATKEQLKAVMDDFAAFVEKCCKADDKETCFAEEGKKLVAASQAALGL

One data set addresses serum albumin (Homo sapiens, UniProt P02768). As to the kind of experiment: Binding affinity to human serum albumin after 5 mins by RP-UHPLC analysis. Format: ADME. As to conditions: read-out: PB (converted).
Take `C=C(C(=O)OCC)C(O)c1ccccc1Cl` (centres undefined): the fraction unbound at 5 min is 0.35.

Test system in another data set: not listed separately
As to the kind of experiment: Cysteamine reactivity of the compound in PBS assessed as second order rate constant for free cysteamine release at 250 uM and pH 7.4 after 90 mins by DTNB reagent based RP-UHPLC analysis.
Settings: not given
The gist of the method: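 Compound (250 µM) was mixed with equimolar cysteamine in pH 7.4 PBS containing 12.5% CH3CN at 37 °C. Free cysteamine was tracked with DTNB at several time points over 90 min. Second-order k2 came from 1/[CAM] = 1/[CAM]0 + kt, using 3–10 points per plot; mean ± SEM of ≥3 experiments.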
On to `CC(Cc1ccccc1Cl)C(=O)O` (centres undefined), for which the Drug metabolism entry is recorded as “Metabolite not detected”.

With `C=C(Cc1ccccc1Cl)C(=O)O`, the Drug metabolism result is “Metabolite not detected”.

As to `O=[N+]([O-])/C=C/c1ccc2c(c1)OCO2`, the K was 2.5 M⁻¹ s⁻¹.

In the case of `C=C(C(=O)O)C(O)c1ccccc1Cl` (centres undefined), the Drug metabolism entry is given as “Metabolite not detected”.

In the case of `C=C(C(=O)OCC)C(OC)c1ccccc1Cl` (centres undefined), the K amounted to 1.6 M⁻¹ s⁻¹.

As for `CCOC(=O)C1=CCOC1c1ccccc1Cl` (centres undefined), the K is 8.18 M⁻¹ s⁻¹.

Regarding `C=C(C(=O)OCC)C(O)c1ccccc1Cl` (centres undefined), the K was 0.824 M⁻¹ s⁻¹.

Test system in another data set: not listed separately
As to the kind of experiment: Cytotoxicity against human THP1 cells assessed as reduction in cell viability after 72 hrs by MTT assay. Format: cell-based. As to conditions: THP-1 cells, read-out: TC50. Summed up: (§1)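 Human THP-1 cells were exposed to 0.1–100 µM for 72 h, and viability was read by MTT. TC50 is the concentration that cuts viability by 50%; percent viable cells at 100 µM is also reported. Mean ± SEM of ≥3 experiments.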
Turning to `CC(Cc1ccccc1Cl)C(=O)O` (centres undefined), the CC50 at 72 h is above 100 µM.

On to `C=C(Cc1ccccc1Cl)C(=O)O`, for which the CC50 at 72 h was above 100 µM.

`O=[N+]([O-])/C=C/c1ccc2c(c1)OCO2`: the CC50 at 72 h was found to be 3.2 µM.

`C=C(C(=O)O)C(O)c1ccccc1Cl` (centres undefined): the CC50 at 72 h is above 100 µM.

For the compound `C=C(C(=O)OCC)C(OC)c1ccccc1Cl` (centres undefined), the CC50 at 72 h is above 100 µM.

With `C=C(C(=O)OCC)C(O)c1ccccc1Cl` (centres undefined), the CC50 at 72 h worked out at 65 µM.

Test system in a further data set: not listed separately
As to the kind of experiment: Cytotoxicity against human THP1 cells assessed as cell viability at 100 uM after 72 hrs by MTT assay. It is filed as cell-based. As to conditions: THP-1 cells, read-out: Activity. The gist of the method:
as §1
For orientation: Tetrazolium dyes change colour on reduction, which living cells bring about.
Regarding `CC(Cc1ccccc1Cl)C(=O)O` (centres undefined), the viability at 72 h, 100 µM was determined as 98.7%.

As for `C=C(Cc1ccccc1Cl)C(=O)O`, the viability at 72 h, 100 µM was 102%.

As to `C=C(C(=O)O)C(O)c1ccccc1Cl` (centres undefined), the viability at 72 h, 100 µM was 80.7%.

On to `C=C(C(=O)OCC)C(OC)c1ccccc1Cl` (centres undefined), for which the viability at 72 h, 100 µM turned out to be 78.1%.

The target of another data set is NACHT, LRR and PYD domains-containing protein 3 (Homo sapiens) (UniProt Q96P20). As to the kind of experiment: Inhibition of recombinant human NLRP3 ATPase assessed as hydrolysis of ATP at 100 uM preincubated for 15 mins followed by addition of ATP measured after 40 mins by ADP-Glo assay.
NACHT, LRR and PYD domains-containing protein 3 (Homo sapiens), sequence (Q96P20 whole entry, the tested form may be a part): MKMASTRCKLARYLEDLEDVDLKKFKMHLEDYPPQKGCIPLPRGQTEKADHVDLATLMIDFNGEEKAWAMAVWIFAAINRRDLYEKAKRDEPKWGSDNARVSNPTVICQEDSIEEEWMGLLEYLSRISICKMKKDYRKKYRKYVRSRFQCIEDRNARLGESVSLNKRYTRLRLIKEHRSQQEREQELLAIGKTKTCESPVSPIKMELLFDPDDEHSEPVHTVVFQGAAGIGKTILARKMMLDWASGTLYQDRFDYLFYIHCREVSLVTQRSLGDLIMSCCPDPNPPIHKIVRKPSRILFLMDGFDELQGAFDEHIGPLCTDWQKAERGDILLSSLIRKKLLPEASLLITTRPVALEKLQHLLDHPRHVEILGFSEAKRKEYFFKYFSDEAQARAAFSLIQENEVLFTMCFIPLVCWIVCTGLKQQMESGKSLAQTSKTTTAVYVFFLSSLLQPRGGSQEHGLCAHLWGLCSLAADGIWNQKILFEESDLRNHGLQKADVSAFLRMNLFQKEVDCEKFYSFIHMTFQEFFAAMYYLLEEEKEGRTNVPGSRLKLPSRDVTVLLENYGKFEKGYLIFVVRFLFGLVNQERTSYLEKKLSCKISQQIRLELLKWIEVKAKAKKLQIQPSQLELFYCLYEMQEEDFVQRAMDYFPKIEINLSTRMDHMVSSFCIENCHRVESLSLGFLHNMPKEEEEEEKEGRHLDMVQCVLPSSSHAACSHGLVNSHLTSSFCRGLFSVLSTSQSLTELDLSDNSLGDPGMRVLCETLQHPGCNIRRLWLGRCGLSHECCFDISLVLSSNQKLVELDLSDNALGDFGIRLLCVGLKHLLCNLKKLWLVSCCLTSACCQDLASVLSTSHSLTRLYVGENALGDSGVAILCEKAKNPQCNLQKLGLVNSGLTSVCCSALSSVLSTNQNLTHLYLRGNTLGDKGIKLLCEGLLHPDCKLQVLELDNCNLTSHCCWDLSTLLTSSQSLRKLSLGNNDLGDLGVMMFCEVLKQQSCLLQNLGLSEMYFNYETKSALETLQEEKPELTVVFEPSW
Settings: not given
The gist of the method:
(§2)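 Human recombinant NLRP3 (0.105 µg) in 20 mM Tris-HCl pH 7.8, 133 mM NaCl, 20 mM MgCl2, 3 mM KCl, 0.56 mM EDTA, 0.5% DMSO. Compound (100 or 50 µM) was preincubated 15 min at 37 °C, then ATP (250 µM) was added for 40 min at 37 °C. ADP was read by ADP-Glo luminescence. Result is % inhibition vs vehicle; mean ± SEM, ≥3 experiments.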
In general terms: In ADP-Glo the light output rises with the ADP produced.
The term inhibition denotes the percentage by which the read-out fell short of the control. Regarding `CC(Cc1ccccc1Cl)C(=O)O` (centres undefined), the inhibition is 15%.

In the case of `C=C(Cc1ccccc1Cl)C(=O)O`, the inhibition was determined as 44%.

Turning to `C=C(C(=O)O)C(O)c1ccccc1Cl` (centres undefined), the inhibition was 69%.

Consider `C=C(C(=O)OCC)C(OC)c1ccccc1Cl` (centres undefined), for which the inhibition was determined as 60%.

As for `C=C(C(=O)OCC)C(O)c1ccccc1Cl` (centres undefined), the inhibition was determined as 72%.

The target is the same in a further data set. As to the kind of experiment: Inhibition of recombinant human NLRP3 ATPase assessed as hydrolysis of ATP at 50 uM preincubated for 15 mins followed by addition of ATP measured after 40 mins by ADP-Glo assay.
Settings: not given
Summed up: as §2
For the compound `CC(Cc1ccccc1Cl)C(=O)O` (centres undefined), the inhibition result is “inactive”.

`C=C(Cc1ccccc1Cl)C(=O)O`: the inhibition was 22%.

As for `C=C(C(=O)O)C(O)c1ccccc1Cl` (centres undefined), the inhibition worked out at 21%.

For `C=C(C(=O)OCC)C(OC)c1ccccc1Cl` (centres undefined), the inhibition was 24%.

For `C=C(C(=O)OCC)C(O)c1ccccc1Cl` (centres undefined), the inhibition stood at 32%.

The next data set shares this target. As to the kind of experiment: Inhibition of NLRP3 in PMA-differentiated and LPS-primed human THP1 cells assessed as decrease in ATP-induced pyroptosis measured as LDH activity at 10 uM preincubated for 1 hr followed by ATP addition measured after 1 hr by colorimetric assay relative to control.
Settings: not given
The gist of the method:
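THP-1 cells were PMA-differentiated and LPS-primed, then pretreated with vehicle or compound (10 µM, 1 h). Pyroptosis was triggered with ATP (5 mM). LDH in supernatant was measured colorimetrically 1 h after ATP and expressed as percent decrease versus vehicle, mean ± SEM of ≥3 experiments.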
Consider `CC(Cc1ccccc1Cl)C(=O)O` (centres undefined), for which the inhibition was found to be 5.2%.

Take `C=C(Cc1ccccc1Cl)C(=O)O`: the inhibition came to 35.8%.

Regarding `C=C(C(=O)OCC)C(OC)c1ccccc1Cl` (centres undefined), the inhibition is 37.2%.

As for `C=C(C(=O)OCC)C(O)c1ccccc1Cl` (centres undefined), the inhibition was determined as 80.9%.

Test system in the next data set: not listed separately
As to the kind of experiment: Metabolic stability in Sprague-Dawley rat liver microsomes at 100 uM after 2 hrs in presence of NADPH-generating system by UHPLC-MS analysis. Format: ADME, microsome. Conditions: read-out: Stability. The gist of the method: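 Rat liver microsomes (0.5 mg protein/mL) in 100 mM phosphate buffer pH 7.4 with NADPH-generating system, compound 100 µM final (≤2% DMSO), 37 °C, shaking, up to 120 min. Samples were taken at 0, 15, 30, 60 and 120 min and quenched with acetonitrile on ice. Analysis by UHPLC-MS; runs were also done without NADPH system. ≥3 independent repeats.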
With `C=C(Cc1ccccc1Cl)C(=O)O`, the remaining at 2 h, 100 µM was above 99%.

The subject of a further data set is Liver. As to the kind of experiment: Drug level in Sprague-Dawley rat liver microsomes treated with INF39 at 100 uM up to 2 hrs by UHPLC-MS analysis. Format: ADME, microsome.
Settings: not given
(In general: Liver microsomes are vesicles of endoplasmic reticulum, rich in cytochrome P450 enzymes.)
`C=C(Cc1ccccc1Cl)C(=O)O`: the Drug metabolism result was “Metabolite_Detected”.

The next data set has as its target NACHT, LRR and PYD domains-containing protein 3 (Homo sapiens) (UniProt Q96P20). As to the kind of experiment: Inhibition of recombinant human NLRP3 ATPase assessed as hydrolysis of ATP preincubated for 15 mins followed by addition of ATP measured after 40 mins by ADP-Glo assay.
Settings: not given
Summed up:
as §2
Turning to `C=C(Cc1ccccc1Cl)C(=O)O`, the inhibition result was “Dose-dependent effect”.

Take `C=C(C(=O)O)C(O)c1ccccc1Cl` (centres undefined): the inhibition entry is “Dose-dependent effect”.

In the case of `C=C(C(=O)OCC)C(OC)c1ccccc1Cl` (centres undefined), the inhibition result was “Dose-dependent effect”.

Regarding `CCOC(=O)C1=CCOC1c1ccccc1Cl` (centres undefined), the inhibition entry is “Dose-dependent effect”.

For `C=C(C(=O)OCC)C(O)c1ccccc1Cl` (centres undefined), the inhibition result was “Dose-dependent effect”.
